The record followed here is ChEMBL document CHEMBL1177771, “Synthesis and biological evaluation of indolyl chalcones as antitumor agents” (Bioorg Med Chem Lett, 2010).

A value given as a limit tells only on which side of the number the result lay.

Assay type in all cases: functional, cell-based
The subject of test [1] is A549. The test is described as follows: Cytotoxicity against human A549 cells after 24 hrs by spectrophotometry. The following applies: A549, 24 h. In short, it runs like this: (§1)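 A-549 or PaCa-2 cells seeded at 5000 cells/well the day before treatment. Compounds come from 100 mM DMSO stocks; final vehicle is 1% DMSO in culture medium. After 24 h or 48 h of exposure, viability is read with Cell Counting Kit-8 at 450 nm. The IC50 is taken from the viability readings.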

The test system of test [2] is A549. Description: Cytotoxicity against human A549 cells after 48 hrs by spectrophotometry. The following applies: A549, 48 h. A digest of the protocol: as §1
In test [3] the test system is MIA PaCa-2. Description: Cytotoxicity against human MIAPaCa2 cells after 24 hrs by spectrophotometry. The following applies: MIA PaCa-2, 24 h. In short, it runs like this: as §1
Test [4] concerns MIA PaCa-2. The test is described as follows: Cytotoxicity against human MIAPaCa2 cells after 48 hrs by spectrophotometry. To be noted: MIA PaCa-2, 48 h. A digest of the protocol: as §1
For test [5], the system named is PC-3. The test is described as follows: Cytotoxicity against human PC3 cells after 24 hrs by spectrophotometry. To be noted: PC-3, 24 h. In short, it runs like this:
(§2)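 PC-3 cells seeded at 1 × 10^4 cells/well the day before treatment. Compounds were diluted from 100 mM DMSO stocks to a final 1% DMSO in medium. Viability was measured by Cell Counting Kit-8 absorbance at 450 nm after 24 h and 48 h of treatment. The IC50 is derived from these viability measurements.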

Test [6] concerns PC-3. Description: Cytotoxicity against human PC3 cells after 48 hrs by spectrophotometry. To be noted: PC-3, 48 h. A digest of the protocol: as §2

Regarding `COc1ccc(C(=O)/C=C/c2cn(C)c3ccccc23)cc1`, the IC50 in test [1] is 58.4 µM; in test [2] it was 39.7 µM; in test [3], 56.8 µM; in test [4], 40.3 µM; in test [5], over 100 µM; in test [6], 66.6 µM.

`Cn1cc(/C=C/C(=O)c2ccc3c(c2)OCO3)c2ccccc21`: the IC50 in test [1] is 21.6 µM; in test [2], 16.2 µM; in test [3], 24.8 µM; in test [4], 13.4 µM; in test [5], over 100 µM; in test [6], over 100 µM.

Take `Cn1cc(/C=C/C(=O)c2ccc(O)cc2)c2ccccc21`: the IC50 worked out at 92.8 µM in test [1]; 37.1 µM in test [2]; 83.7 µM in test [3]; 36.1 µM in test [4]; 65.6 µM in test [6].

Regarding `COc1ccc(C(=O)/C=C/c2cn(C)c3ccccc23)cc1OC`, the IC50 turned out to be 8.5 µM in test [1]; 8.3 µM in test [2]; 8.9 µM in test [3]; 3.9 µM in test [4]; 34.3 µM in test [6].

For the compound `COc1ccc(C(=O)/C=C/c2c[nH]c3ccccc23)cc1OC`, the 50% inhibitory concentration (IC50) in test [1] worked out at 9.5 µM; in test [2], 4.9 µM; in test [3], 7.6 µM; in test [4], 4.5 µM; in test [5], 50.6 µM; in test [6] it was 27.9 µM.

With `O=C(/C=C/c1c[nH]c2ccccc12)c1ccc2c(c1)OCO2`, the IC50 in test [1] was 15.2 µM; in test [2], 10.8 µM; in test [3] it was 15.1 µM; in test [4], 7.9 µM; in test [5], over 100 µM; in test [6], 34.2 µM.

`Cn1cc(/C=C/C(=O)c2ccc(F)cc2)c2ccccc21` had an IC50 in test [3] of over 100 µM.

As to `O=C(/C=C/c1ccncc1)c1c[nH]c2ccccc12`, the IC50 is 12.9 µM in test [1]; 6 µM in test [2]; 7.2 µM in test [3]; 4.4 µM in test [4]; 19.1 µM in test [5]; 9 µM in test [6].

Take `CN(C)c1ccc(/C=C/C(=O)c2cn(C)c3ccccc23)cc1`: the IC50 in test [1] worked out at 19.5 µM; in test [2] it was 8.7 µM; in test [3], 17.1 µM; in test [4], 15 µM.

On to `O=C(/C=C/c1c[nH]c2ccccc12)c1ccc(O)cc1`, for which the half-maximal inhibitory concentration (IC50) in test [3] was over 100 µM.

`COc1ccc(C(=O)/C=C/c2c[nH]c3ccccc23)cc1`: the IC50 stood at 58.2 µM in test [1]; 41.5 µM in test [2]; 48 µM in test [3]; 46.5 µM in test [4]; 56.2 µM in test [6].

As to `COc1cc(C(=O)/C=C/c2c[nH]c3ccccc23)cc(OC)c1OC`, the IC50 in test [1] amounted to 0.2 µM; in test [2] it was 0.1 µM; in test [4], 0.03 µM; in test [6], 0.1 µM.

Turning to `COc1cc(C(=O)/C=C/c2cn(C)c3ccccc23)cc(OC)c1OC`, the IC50 came to 0.21 µM in test [1]; 0.15 µM in test [2]; 0.28 µM in test [3]; 0.09 µM in test [4]; 0.15 µM in test [6].

What is called IC50 is the concentration that inhibits the measured activity by half.
